Reference: ChEMBL document CHEMBL4014345, “Development of Selective Clk1 and -4 Inhibitors for Cellular Depletion of Cancer-Relevant Proteins” (J Med Chem, 2017)
Blank lines part the entries; values can stand above or below the compound they belong to.

What was measured:
[1] = target: Dual specificity protein kinase CLK1 (Homo sapiens, UniProt P49759); experiment: Inhibition of recombinant human GST-tagged Clk1 expressed in Escherichia coli at 100 nM using RS repeat substrate peptide after 15 mins in presence of [gamma-32]-ATP
Chain of Dual specificity protein kinase CLK1 (P49759 whole entry, looked up): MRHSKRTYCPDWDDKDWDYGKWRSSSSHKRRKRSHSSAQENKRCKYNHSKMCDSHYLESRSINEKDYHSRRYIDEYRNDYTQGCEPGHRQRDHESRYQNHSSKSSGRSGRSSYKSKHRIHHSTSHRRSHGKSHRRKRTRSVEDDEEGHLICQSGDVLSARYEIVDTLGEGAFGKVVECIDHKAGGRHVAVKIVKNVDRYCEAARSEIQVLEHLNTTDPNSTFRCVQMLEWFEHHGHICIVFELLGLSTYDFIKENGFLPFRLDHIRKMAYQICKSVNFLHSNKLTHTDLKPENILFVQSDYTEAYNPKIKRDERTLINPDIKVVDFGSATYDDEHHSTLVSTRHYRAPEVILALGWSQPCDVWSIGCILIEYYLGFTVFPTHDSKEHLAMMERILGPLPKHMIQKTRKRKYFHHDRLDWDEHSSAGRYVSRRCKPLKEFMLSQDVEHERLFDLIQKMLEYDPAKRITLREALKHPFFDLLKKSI

[2] = target: T1, Dual specificity protein kinase CLK1/CLK4 (Homo sapiens, UniProt Q9HAZ1+P49759); experiment: Inhibition of CLK1/4 in human MDA-MB-231 cells assessed as down regulation of EGFR expression at 20 uM after 3 days by Western blot analysis relative to control; type: cell-based
In short: (§1)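 T24 or MDA-MB-231 cells were grown in DMEM to 70% confluency. The medium was replaced with compound diluted in DMEM, and cells were kept 3 days. Total protein was immunoblotted with monoclonal antibodies in 3% BSA/PBS against EGFR, p70S6K α, PARP-1, ERK2, HDAC1, CD44, PCNA and GRP94.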

[3] = target: T1, Dual specificity protein kinase CLK1/CLK4; experiment: Inhibition of CLK1/4 in human MDA-MB-231 cells assessed as down regulation of S6 kinase expression at 5 uM after 3 days by Western blot analysis relative to control; type: cell-based; in short: as §1
[4] = target: T1, Dual specificity protein kinase CLK1/CLK4; experiment: Inhibition of CLK1/4 in human MDA-MB-231 cells assessed as down regulation of EGFR expression at 2.5 uM after 3 days by Western blot analysis relative to control; type: cell-based; in short: as §1
[5] = target: T1, Dual specificity protein kinase CLK1/CLK4; experiment: Inhibition of CLK1/4 in human T24 cells assessed as down regulation of EGFR expression at 10 uM after 3 days by Western blot analysis relative to control; type: cell-based; in short: as §1
[6] = target: T1, Dual specificity protein kinase CLK1/CLK4; experiment: Inhibition of CLK1/4 in human MDA-MB-231 cells assessed as down regulation of S6 kinase expression at 20 uM after 3 days by Western blot analysis relative to control; type: cell-based; in short: as §1
[7] = target: T1, Dual specificity protein kinase CLK1/CLK4; experiment: Inhibition of CLK1/4 in human MDA-MB-231 cells assessed as down regulation of EGFR expression at 5 uM after 3 days by Western blot analysis relative to control; type: cell-based; in short: as §1
[8] = target: T1, Dual specificity protein kinase CLK1/CLK4; experiment: Inhibition of CLK1/4 in human T24 cells assessed as down regulation of HDAC1 expression at 15 uM after 3 days by Western blot analysis relative to control; type: cell-based; in short: as §1
[9] = target: T1, Dual specificity protein kinase CLK1/CLK4; experiment: Inhibition of CLK1/4 in human T24 cells assessed as down regulation of HDAC1 expression after 3 days by Western blot analysis; type: cell-based; in short: as §1
[10] = target: T1, Dual specificity protein kinase CLK1/CLK4; experiment: Inhibition of CLK1/4 in human T24 cells assessed as down regulation of HDAC1 expression at 10 uM after 3 days by Western blot analysis relative to control; type: cell-based; in short: as §1
[11] = system: MDA-MB-231; experiment: Cytotoxicity against human MDA-MB-231 cells assessed as growth inhibition after 5 days by MTT assay; type: functional; details: MDA-MB-231, 120 h
In short: (§2)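 They were seeded at 5000 cells per well onto compound or DMSO (0.2% final). Plates were kept 5 days at 37 °C in 5% CO2 with no medium change, then read by MTT.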

[12] = target: T1, Dual specificity protein kinase CLK1/CLK4; experiment: Inhibition of CLK1/4 in human T24 cells assessed as down regulation of EGFR expression at 15 uM after 3 days by Western blot analysis relative to control; type: cell-based; in short: as §1
[13] = target: T1, Dual specificity protein kinase CLK1/CLK4; experiment: Inhibition of CLK1/4 in human MDA-MB-231 cells assessed as down regulation of S6 kinase expression after 3 days by Western blot analysis; type: cell-based; in short: as §1
[14] = target: T1, Dual specificity protein kinase CLK1/CLK4; experiment: Inhibition of CLK1/4 in human T24 cells assessed as down regulation of HDAC1 expression at 5 uM after 3 days by Western blot analysis relative to control; type: cell-based; in short: as §1
[15] = target: T1, Dual specificity protein kinase CLK1/CLK4; experiment: Inhibition of CLK1/4 in human MDA-MB-231 cells assessed as down regulation of EGFR expression after 3 days by Western blot analysis; type: cell-based; in short: as §1
[16] = target: T1, Dual specificity protein kinase CLK1/CLK4; experiment: Inhibition of CLK1/4 in human T24 cells assessed as down regulation of EGFR expression at 5 uM after 3 days by Western blot analysis relative to control; type: cell-based; in short: as §1
[17] = target: T1, Dual specificity protein kinase CLK1/CLK4; experiment: Inhibition of CLK1/4 in human MDA-MB-231 cells assessed as down regulation of S6 kinase expression at 2.5 uM after 3 days by Western blot analysis relative to control; type: cell-based; in short: as §1
[18] = target: T1, Dual specificity protein kinase CLK1/CLK4; experiment: Inhibition of CLK1/4 in human MDA-MB-231 cells assessed as down regulation of S6 kinase expression at 10 uM after 3 days by Western blot analysis relative to control; type: cell-based; in short: as §1
[19] = target: T1, Dual specificity protein kinase CLK1/CLK4; experiment: Inhibition of CLK1/4 in human MDA-MB-231 cells assessed as down regulation of EGFR expression at 10 uM after 3 days by Western blot analysis relative to control; type: cell-based; in short: as §1
[20] = target: T1, Dual specificity protein kinase CLK1/CLK4; experiment: Inhibition of CLK1/4 in human T24 cells assessed as down regulation of EGFR expression after 3 days by Western blot analysis; type: cell-based; in short: as §1
[21] = system: T-24; experiment: Cytotoxicity against human T24 cells assessed as growth inhibition after 5 days by MTT assay; type: functional; details: T-24, 120 h; in short: as §2

SMILES: COc1ccc2sc(C(=O)N3CCCCC3)cc2c1
inhibition [1]: 0%

SMILES: COc1ccc2sc(C(=O)N3CCOCC3)cc2c1
inhibition [1]: 0%

SMILES: COc1ccc2sc(C(=O)NCc3ccc(F)cc3)cc2c1
inhibition [1]: 23.5%

SMILES: COc1ccc2sc(C(=O)N3CCN(C)CC3)cc2c1
inhibition [1]: 0%

SMILES: COc1cccc(CNC(=O)c2cc3cc(OC)ccc3s2)c1
inhibition [1]: 13.4%

SMILES: COc1ccc2sc(C(=O)NCc3ccccn3)cc2c1
inhibition [1]: 0%

SMILES: COc1cccc(CN(C)C(=O)c2cc3cc(OC)ccc3s2)c1
inhibition [1]: 31.6%

SMILES: COc1ccc2sc(C(=O)NCc3ncc[nH]3)cc2c1
inhibition [1]: 0%

SMILES: COc1ccc2sc(C(=O)N(C)Cc3cccc(C)c3)cc2c1
inhibition [1]: 25.9%

SMILES: COc1ccc2sc(C(=O)N(C)Cc3ccccn3)cc2c1
inhibition [1]: 34.6%

SMILES: COc1ccc2sc(C(=O)N[C@H](C(=O)O)C(C)C)cc2c1
inhibition [1]: 0%

The next lines start with results.

inhibition [2]: 25.1%
inhibition [3]: 7.8%
inhibition [4]: 13.1%
inhibition [5]: 32.9%
inhibition [1]: 33.9%
inhibition [6]: 10.9%
inhibition [7]: 36.7%
inhibition [8]: 0%
IC50 [9]: > 15 µM
inhibition [10]: 16.1%
inhibition [12]: 36.6%
IC50 [13]: > 20 µM
inhibition [14]: 13.7%
IC50 [15]: > 20 µM
inhibition [16]: 26%
inhibition [17]: 0%
inhibition [18]: 8%
inhibition [19]: 30.9%
IC50 [20]: > 15 µM
SMILES: COc1ccc2sc(C(=O)NCc3cccc(F)c3)cc2c1
GI50 [11]: > 40 µM
GI50 [21]: > 40 µM

inhibition [1]: 43.2%
SMILES: COc1ccc2sc(C(=O)N(C)Cc3ccccc3F)cc2c1

inhibition [1]: 0.54%
SMILES: COc1ccc2sc(C(=O)Nc3ccccc3)cc2c1

inhibition [1]: 6%
SMILES: COc1ccc2sc(C(=O)N[C@H](C)C(C)(C)C)cc2c1

inhibition [1]: 0.5%
SMILES: COc1ccc2sc(C(=O)NCC(=O)O)cc2c1

inhibition [1]: 0%
SMILES: COc1ccc2sc(C(=O)N[C@@H](C)C(=O)O)cc2c1

inhibition [1]: 32.9%
SMILES: COc1ccc2sc(C(=O)N(C)CCc3ccccc3)cc2c1
